For 96 molecules, cytotoxicity results are on record in ChEMBL document CHEMBL4513216, “Probing the Open Global Health Chemical Diversity Library for Multistage-Active Starting Points for Next-Generation Antimalarials” (ACS Infect Dis, 2020).

The nature of this data set: Toxicity liver stage against HepG2, at 10uM. The class given is cell-based. Also noted: test concentration 10 uM, cell line HepG2-A16-CD81EGFP. Conditions: human, HepG2-A16-CD81EGFP cells; read-out: INHIBITION
Put shortly:
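Uninfected HepG2-A16-CD81EGFP cells, 3 × 10^3 per well, 1536-well, plated on prespotted compound at 10 μM final, parasite-free screening media added to match infected plates; puromycin 10 μM positive, DMSO 0.5% negative; run in parallel with 48 h PbLuc assay at 37 °C, 5% CO2; viability by CellTiter-Glo luminescence, normalized to controls.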
For `Cc1cccc(-c2noc([C@@H]3C[C@@H](O)CN3Cc3ccc(CO)o3)n2)c1`, the cytotoxicity at 10 µM was 7.38%. As to `CC(C)(C)c1cc(C[C@H]2CNCC[C@H]2CC(=O)N2CCCCC2)no1`, the cytotoxicity at 10 µM was -1.91%. With `CCSc1ccccc1C(=O)NCC1CCN(Cc2ccsc2)CC1` the figure was -8.44%; with `O=C(Cc1ccsc1)NCCc1ccoc1`, 5.5%. In the case of `O=C(CC1CC1)N1Cc2nccn2CC(COc2cccnc2)C1` (stereo unspecified), the cytotoxicity at 10 µM was found to be 5.09%.

As for `O=S(=O)(NCC1CCN(c2ccccn2)CC1)c1ccccc1F`, the cytotoxicity at 10 µM is -0.549%. On to `CCn1c(NCc2ccc(OC)cc2)nc2c(C)nn(C)c2c1=O`, for which the cytotoxicity at 10 µM came out at 4.23%. `Cc1ccnc(C2CCN(CCCOc3ccccc3F)C2)n1` (stereo unspecified): the cytotoxicity at 10 µM amounted to 6.04%. With `CN([C@@H]1CCC[C@@H](n2ccnc2)[C@@H]1O)S(=O)(=O)c1cn(C)cn1`, the cytotoxicity at 10 µM was found to be 0.57%. Take `CN1CCC(c2cncc(Cl)n2)CC1`: the cytotoxicity at 10 µM amounted to 0.752%. `CCCc1cc(C(=O)N[C@@H]2CCC[C@@H](N3CCCC3)[C@@H]2O)no1`: the cytotoxicity at 10 µM is -2.48%.

Consider `Cc1cnc(-c2nc(O)c3c(n2)CN(C(=O)C2CCOC2)CC3)cn1` (stereo unspecified), for which the cytotoxicity at 10 µM is -6.76%.

For `CCOC(=O)c1n[nH]cc1-c1cncn1CC(C)n1nc(C)cc1C` (stereo unspecified), the cytotoxicity at 10 µM is 2.25%. `NC(=O)CN1CCCC1c1cncc(Oc2ccc(Cl)cc2)n1` (stereo unspecified): the cytotoxicity at 10 µM was -10.4%. For `Cc1nc(C)c(C(=O)N2CCCC2c2nc(O)cc(C(C)C)n2)s1` (stereo unspecified), the cytotoxicity at 10 µM is -29.4%.

With `O=C(C1CC1)N1CCc2nc(C3CCN(C(=O)C4CC4)C3)nc(O)c2C1` (stereo unspecified), the cytotoxicity at 10 µM was -20.9%.

In the case of `Cc1nc(O)cc(C2CCCN2CCO)n1` (stereo unspecified), the cytotoxicity at 10 µM is -14.5%. With `CCc1nc2ccccc2c(=O)n1CC1(O)CCN(CC(=O)OC)CC1` the figure was -4.99%; with `CC(=O)N1CCCC1c1cccc(Cc2ccc(F)cc2)n1` (stereo unspecified), -1.98%; with `Cc1ncc(CNC(=O)CCc2cccc(F)c2)c(C2CCCN2C)n1` (stereo unspecified), -6.82%. With `CC(C)CNC(=O)c1cc(C2CC2)nc2onc(C3CCNCC3)c12` the figure was 10.8%.

With `Cc1ccc(C)c(-n2nnnc2SCN2CCCCC2=O)c1`, the cytotoxicity at 10 µM was -47.3%. For `CN(Cc1cc(Cl)c2c(c1)OCO2)Cc1cscn1`, the cytotoxicity at 10 µM was -2.76%.

As to `COC(=O)NCC(=O)N(C)Cc1csc(C)n1`, the cytotoxicity at 10 µM is 2.33%. For `O=C1NCCCCC1NC(=O)C1(c2cccc(C(F)(F)F)c2)CC1` (stereo unspecified), the cytotoxicity at 10 µM was -5.67%. `CSc1ccc(CNC2(c3ccc(F)cc3)CCOCC2)cc1`: the cytotoxicity at 10 µM was -4.51%. For the molecule `CN(C)C1CCCN(C(=O)NCCc2cc(F)ccc2F)C1` (stereo unspecified), the cytotoxicity at 10 µM was -1.05%.

Turning to `CC(CNC(=O)N1CCC(CO)CC1)Cc1cccs1` (stereo unspecified), the cytotoxicity at 10 µM is -8.52%. As for `Cc1ccc(NC(=O)NC(C)(C)c2noc(C)n2)cc1`, the cytotoxicity at 10 µM amounted to 12.6%. As to `Cn1nc2c(cc1=O)CN(CC(=O)Nc1nccs1)CC2`, the cytotoxicity at 10 µM is 7.07%. Take `CN(C)c1ccnc(N2CCC(NCCOc3ccccc3)CC2)n1`: the cytotoxicity at 10 µM was -4.99%. On to `O=C(Nc1ccccc1OC1CCOC1)c1cc[nH]n1` (stereo unspecified), for which the cytotoxicity at 10 µM is -1.57%. With `COCCN(C(=O)c1c[nH]c2ncccc12)C1CCCC1` the figure was -3.08%. As for `O=C(c1ccoc1)N1CCCCC1c1nc[nH]n1` (stereo unspecified), the cytotoxicity at 10 µM is -7.03%. With `COc1ccccc1-c1noc(CNc2ccc(F)cc2OCCO)n1` the figure was -37.7%; with `CC(SCCS(C)(=O)=O)c1nc(Cc2ccccc2)no1` (stereo unspecified), 2.25%. `CCC(C)Oc1cc(C(=O)Nc2nc(C)ns2)ccn1` (stereo unspecified): the cytotoxicity at 10 µM was -1.02%. With `O=C(O)c1ccnc(SCc2ccccc2)c1` the figure was -9.98%; with `O=S(=O)(NC1CCCCC12OCCO2)c1cc(Cl)cc(Cl)c1` (stereo unspecified), 11.5%; with `CCn1nc(C)cc1C(=O)N1CCOc2ccc(OC)cc21`, 14.3%.

As to `CCS(=O)(=O)N1CCN(C(C)c2ccccc2OC)CC1` (stereo unspecified), the cytotoxicity at 10 µM came out at 4.55%.

For `CC(C)c1ccc(-n2cc(O)c(C(=O)O)n2)cc1`, the cytotoxicity at 10 µM is -42.4%. With `NC(=O)N1CCCN(C2CCCCc3ccccc32)CC1` (stereo unspecified), the cytotoxicity at 10 µM was -43.9%. For `CC(Nc1ccc(CC(=O)N(C)C)cc1)C(=O)N(C)CCC#N` (stereo unspecified), the cytotoxicity at 10 µM was found to be 1.42%. On to `CC(CNC(=O)c1ccccc1Oc1cccnc1)N(C)C` (stereo unspecified), for which the cytotoxicity at 10 µM was -9.29%. On to `O=C(NC1(c2cccc(F)c2)CCOCC1)c1cc[nH]n1`, for which the cytotoxicity at 10 µM was -6.83%. For `COc1cc(C(=O)N(Cc2ccc(F)cc2)C2CC2)cc2c1OCCO2`, the cytotoxicity at 10 µM is -1.33%.

Regarding `CC(NC(=O)NCC1(O)CCC1)c1ccc(OCC2CC2)c(F)c1` (stereo unspecified), the cytotoxicity at 10 µM was -4.69%. Take `CS(=O)(=O)NCCCNC(=O)c1cccc(-n2cccc2)c1`: the cytotoxicity at 10 µM was -9.86%. For the molecule `Cc1cc(C(=O)N2CCn3cc(CN4CCCC4)nc3C2)no1`, the cytotoxicity at 10 µM was -79.3%. In the case of `N#Cc1cccc(N2CC3(CCN(C(=O)C4CC=CC4)C3)CC2=O)c1` (stereo unspecified), the cytotoxicity at 10 µM stood at 1.77%. As for `N[C@H]1CN(C(=O)Cc2ccc(Cl)c(Cl)c2)C[C@@H]1C1CC1`, the cytotoxicity at 10 µM was -14.4%. Turning to `Cc1cc(C)nc(NCc2cc3n(n2)CCCN(C(=O)C2CCC2)C3)n1`, the cytotoxicity at 10 µM is -120%. For `Fc1cccc(-c2n[nH]cc2-c2nc(CN3CCOCC3)no2)c1`, the cytotoxicity at 10 µM is -7.58%. The result for `COCCN1CCN(c2nc(C3CCCC3)nc3c2cnn3C)CC1` reads -1.91%; that for `Cc1ccnc(NCCNC(=O)Cc2c(C)[nH]c3c(C)ccc(C)c23)c1`, -1.89%. The result for `O=c1c(C(F)(F)F)cccn1Cc1nnc(-c2cccnc2)o1` reads -2.93%. For `CCC[C@@H]1CN(Cc2c[nH]nc2-c2ccc(OC)cc2)C[C@H]1NC(C)=O`, the cytotoxicity at 10 µM is -0.566%. With `COCCN1CC(c2nc(CSC)no2)CCC1=O` (stereo unspecified) the figure was -7.74%; with `Cc1[nH]nc(CCC(=O)N2CCOC(CCc3ccccc3)C2)c1C` (stereo unspecified), -10.8%. `O=C(Nc1ccccc1OCCc1ccccn1)NC1CCOCC1`: the cytotoxicity at 10 µM was 2.43%.

With `Cc1ccc(C)c(OCCNC(=O)[C@@H]2CCCCN2)c1`, the cytotoxicity at 10 µM was 0.997%. Regarding `NC(=O)c1noc(Cn2ccc3ccccc3c2=O)n1`, the cytotoxicity at 10 µM was found to be 1.39%.

Take `Cc1nc(NCCSc2ccccn2)c2c(C)noc2n1`: the cytotoxicity at 10 µM was 18.8%. With `Cc1ccc(F)cc1-c1ccc(N)nc1`, the cytotoxicity at 10 µM is -143%. As to `CC(C)c1nc(C(=O)N2C[C@H](C(C)C)[C@@H](N)C2)cs1`, the cytotoxicity at 10 µM is -3.73%.

Take `CC(C)CN1CCCn2nc(CNC(=O)NC(C)(C)C)cc2C1`: the cytotoxicity at 10 µM is -4.54%. For `Cc1cccc(OCC2CCCN(C(=O)Cn3ccccc3=O)C2)c1` (stereo unspecified), the cytotoxicity at 10 µM was -0.503%. Regarding `CCn1c(CN2CCCC2)nnc1C1CCN(S(=O)(=O)CC)CC1`, the cytotoxicity at 10 µM was -4.92%. `COc1nc2c(cc1C(=O)N1C[C@@H](N)C[C@H]1C(=O)NC(C)C)CCC2`: the cytotoxicity at 10 µM came to 3.52%. With `O=C(Cn1c(=O)oc2ccccc21)N1Cc2cnn(CCO)c2C1` the figure was 0.154%; with `O=C(C1CCCO1)N1CCC(n2cc(-c3ccsc3)nn2)CC1` (stereo unspecified), -4.18%. For `CNC(=O)CC1CCN(Cc2nc(-c3cccc(Cl)c3)oc2C)CC1`, the cytotoxicity at 10 µM was -9.75%. On to `CNc1nc2c(c(C(=O)N3CCCC3)n1)CN(Cc1nccn1C)CC2`, for which the cytotoxicity at 10 µM was -8.74%. With `O=C(c1cccc(=O)[nH]1)N(Cc1ccsc1)CC1CCCO1` (stereo unspecified), the cytotoxicity at 10 µM was -11.5%. For `CCCC(=O)N(C)C(c1cccc(F)c1)c1ccccn1` (stereo unspecified), the cytotoxicity at 10 µM was -2.51%. Turning to `CC(C)Oc1ccc(CNC(=O)CN(C)S(C)(=O)=O)cc1F`, the cytotoxicity at 10 µM is -3.1%.

Regarding `Cn1ncc2c(=O)[nH]c(CN3CCc4sccc4C3)nc21`, the cytotoxicity at 10 µM is -19%. In the case of `Cc1nc2c(c(C)c1CC(=O)NCc1ccco1)c(=O)[nH]n2C`, the cytotoxicity at 10 µM was -42.5%. In the case of `CCc1nc(C2CCCN(C(=O)NC(C)C)C2)no1` (stereo unspecified), the cytotoxicity at 10 µM was -14%. In the case of `OC(CN1CCOCC1)CN1CCc2c(ncn2C2CC2)C1` (stereo unspecified), the cytotoxicity at 10 µM came to 2.45%. For the molecule `CS(=O)(=O)N1CCN(CC(O)COc2ccc(F)cc2)CC1` (stereo unspecified), the cytotoxicity at 10 µM is 6.11%. With `COc1ccc(C(CNC(=O)Nc2cn[nH]c2)N2CCOCC2)cc1` (stereo unspecified) the figure was 1.3%.

Turning to `c1nc(CN2CCCC(Cc3ccc(NC4CCCC4)nn3)C2)c[nH]1` (stereo unspecified), the cytotoxicity at 10 µM amounted to 3.6%. On to `O=C(NCc1ccco1)[C@H]1C[C@@H]2CCN(c3nncs3)C[C@H]2O1`, for which the cytotoxicity at 10 µM is 1.84%.

Consider `Cc1nc(Cn2c3c(ccc2=O)CC(NC(C)C)CC3)cs1` (stereo unspecified), for which the cytotoxicity at 10 µM was found to be 6.39%. The result for `Cc1cc(N(C)C)nc(C2CCCNC2)n1` (stereo unspecified) reads -3.55%; that for `CCC1=N[C@@]2(CC[C@@H]3CN(Cc4ccccc4F)C[C@@H]32)C(=O)N1CC`, -12.4%; that for `CN1CCO[C@@H]2CN(S(=O)(=O)c3cccnc3)C[C@@H]2C1`, 6.17%.

Turning to `COCCn1cc2c(n1)C(CNCc1ccc(F)cc1)OCC2` (stereo unspecified), the cytotoxicity at 10 µM is -9.47%. Take `COc1c(CNCc2ccc(C(=O)NC3CC3)cc2)c(C)nn1C`: the cytotoxicity at 10 µM was 3.18%. Consider `CN(C)CC1CN(C(=O)NCc2ccccc2)Cc2nccn2C1` (stereo unspecified), for which the cytotoxicity at 10 µM is -3.91%.

Turning to `Cc1nc(CN2C[C@@H]3CN(C(=O)c4ccnnc4)C[C@@H]3C2=O)cs1`, the cytotoxicity at 10 µM was -7.41%.

Take `Cc1ccccc1CC(C)NCc1c(C)nn(C)c1N1CCOCC1` (stereo unspecified): the cytotoxicity at 10 µM was -13.1%.

As to `Cc1noc(C)c1CN1C[C@@H]2COC[C@H](C(=O)N3CCOCC3)[C@@H]2C1`, the cytotoxicity at 10 µM is -70%.

For `O=C(NCC1CC1)[C@H]1C[C@H]2CN(C(=O)NCc3ccccc3)C[C@@H]1O2`, the cytotoxicity at 10 µM is 4.97%.
